According to ChEMBL document CHEMBL1130247, “Antirhino/enteroviral vinylacetylene benzimidazoles: a study of their activity and oral plasma levels in mice” (J Med Chem, 1997):
In brackets after ≈: the same amount, converted by molar mass.

How the values were obtained:
[1] = Oral plasma concentration in mice at 100 mg/kg dosage within 4-hr time frame.; type: ADME, organism-based; set-up: route oral, dose 100 mg/kg; conditions: mouse
[2] = tested on: Coxsackievirus; assay: Antiviral activity against coxsackie virus A21; type: functional, organism-based
Outline: (§1)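 HeLa monolayers in MEM with 5% FBS and 10 mM MgSO4, infected with virus for 1–2 h at room temperature. Overlay of 1.5% agarose mixed 1:1 with 2× MEM (2% FBS) holding graded compound concentrations, diluted in DMSO from a 20 mg/mL stock. Incubated at 37 °C until DMSO-control plaques reached optimal size. Formalin-fixed, crystal violet-stained, plaques counted in duplicate wells. IC50 by Reed–Muench.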

[3] = tested on: rhinovirus B14; assay: Antiviral activity against human rhinovirus 14 using plaque reduction assay in HeLa cell lines; type: functional, organism-based, human rhinovirus type 14; conditions: Rhinovirus B
[4] = tested on: Coxsackievirus; assay: Antiviral activity against coxsackie virus A21M; type: functional, organism-based
[5] = tested on: Coxsackievirus; assay: Antiviral activity against coxsackie virus B3; type: functional, organism-based; outline: as §1
[6] = tested on: Human rhinovirus sp.; assay: Antiviral activity against human rhinovirus 16; type: functional, organism-based
[7] = Antiviral activity against human rhinovirus 14 (HRV-14) using CPE/XTT assay in human tumor cell lines.; type: organism-based, human rhinovirus type 14; conditions: read-out: TC50 (the source's name)
Outline: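 Cytopathic-effect assay run by an earlier published method, except that surviving host cells were quantified with XTT substrate instead of crystal violet staining.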

[8] = tested on: Enterovirus C; assay: Antiviral activity against poliovirus 1; type: functional, organism-based; outline: as §1
[9] = tested on: Human rhinovirus sp.; assay: Antiviral activity against human rhinovirus 2; type: functional, organism-based
[10] = tested on: Human rhinovirus sp.; assay: Antiviral activity against human rhinovirus 1A; type: functional, organism-based
[11] = Oral bioavailability in monkey; type: ADME, organism-based; conditions: primates, in vivo
[12] = tested on: HeLa; assay: Antiviral activity against poliovirus 1 using PV-1 plaque reduction assay in HeLa cell lines; type: functional, cell-based; conditions: Homo sapiens; outline: as §1

SMILES	Cmax [1]	IC50 [2]	IC50 [3]	IC50 ([4]; Coxsackievirus, read-out: IC50)	IC50 [5]	IC50 [6]	CC50 [7]	IC50 [8]	IC50 [9]	IC50 [10]	bioavailability [11]	IC50 [4]	IC50 [12]
C#C/C=C(\c1cccc(Cl)c1)c1ccc2nc(N)n(S(=O)(=O)C(C)C)c2c1	18000 ng/mL	0.23 µg/mL (≈ 0.575 µM)	0.21 µg/mL (≈ 0.525 µM)	0.18 µg/mL (≈ 0.45 µM)	0.17 µg/mL (≈ 0.425 µM)	0.19 µg/mL (≈ 0.475 µM)	20 µg/mL (≈ 50 µM)	0.15 µg/mL (≈ 0.375 µM)	0.12 µg/mL (≈ 0.3 µM)	0.13 µg/mL (≈ 0.325 µM)			
C#C/C=C(\c1ccc(F)cc1)c1ccc2nc(N)n(S(=O)(=O)C(C)C)c2c1	9200 ng/mL	0.1 µg/mL (≈ 0.261 µM)	0.13 µg/mL (≈ 0.339 µM)		0.095 µg/mL (≈ 0.248 µM)	0.098 µg/mL (≈ 0.256 µM)	5.8 µg/mL (≈ 15.1 µM)	0.067 µg/mL (≈ 0.175 µM)	0.091 µg/mL (≈ 0.237 µM)	0.078 µg/mL (≈ 0.203 µM)	23%	0.062 µg/mL (≈ 0.162 µM)	
C#C/C=C(\c1ccccc1)c1ccc2nc(N)n(S(=O)(=O)C(C)C)c2c1		0.037 µg/mL (≈ 0.101 µM)	0.094 µg/mL (≈ 0.257 µM)	0.089 µg/mL (≈ 0.244 µM)	0.1 µg/mL (≈ 0.274 µM)	0.039 µg/mL (≈ 0.107 µM)	11 µg/mL (≈ 30.1 µM)	0.037 µg/mL (≈ 0.101 µM)	0.065 µg/mL (≈ 0.178 µM)	0.033 µg/mL (≈ 0.0903 µM)			
C#C/C=C(\c1cccc(F)c1)c1ccc2nc(N)n(S(=O)(=O)N(C)C)c2c1	8400 ng/mL	0.1 µg/mL (≈ 0.26 µM)	0.061 µg/mL (≈ 0.159 µM)	0.09 µg/mL (≈ 0.234 µM)	0.07 µg/mL (≈ 0.182 µM)	0.04 µg/mL (≈ 0.104 µM)	> 100 µg/mL	0.047 µg/mL (≈ 0.122 µM)	0.05 µg/mL (≈ 0.13 µM)	0.053 µg/mL (≈ 0.138 µM)			
CC(C)S(=O)(=O)n1c(N)nc2ccc(/C(=N/O)c3ccccc3)cc21 [ENVIROXIME]	890 ng/mL												
CC(C)S(=O)(=O)n1c(N)nc2ccc(C(=O)c3cccc(F)c3)cc21			2.1 µg/mL (≈ 5.81 µM)				15.9 µg/mL (≈ 44 µM)						
C#C/C=C(\c1ccc(C)cc1)c1ccc2nc(N)n(S(=O)(=O)C(C)C)c2c1	610 ng/mL		0.075 µg/mL (≈ 0.198 µM)				5.7 µg/mL (≈ 15 µM)						
C#C/C=C(\c1ccccc1)c1ccc2nc(N)n(S(=O)(=O)C(C)C)c2c1F	520 ng/mL		2.8 µg/mL (≈ 7.3 µM)				57 µg/mL (≈ 149 µM)						
C#C/C=C(\c1ccccc1)c1cc2c(cc1F)nc(N)n2S(=O)(=O)C(C)C	16000 ng/mL						13 µg/mL (≈ 33.9 µM)				46%		1.5 µg/mL (≈ 3.91 µM)
C#C/C=C(\c1ccc(OC)c(F)c1)c1ccc2nc(N)n(S(=O)(=O)C(C)C)c2c1	9200 ng/mL	0.032 µg/mL (≈ 0.0774 µM)	0.061 µg/mL (≈ 0.148 µM)	0.029 µg/mL (≈ 0.0701 µM)	0.035 µg/mL (≈ 0.0846 µM)	0.06 µg/mL (≈ 0.145 µM)	5.5 µg/mL (≈ 13.3 µM)	0.016 µg/mL (≈ 0.0387 µM)	0.054 µg/mL (≈ 0.131 µM)	0.049 µg/mL (≈ 0.119 µM)			
CC#C/C=C(\c1cccc(F)c1)c1ccc2nc(N)n(S(=O)(=O)C(C)C)c2c1	640 ng/mL	0.33 µg/mL (≈ 0.83 µM)	0.26 µg/mL (≈ 0.654 µM)	0.36 µg/mL (≈ 0.906 µM)	0.19 µg/mL (≈ 0.478 µM)	0.09 µg/mL (≈ 0.226 µM)	3.1 µg/mL (≈ 7.8 µM)	0.12 µg/mL (≈ 0.302 µM)	0.28 µg/mL (≈ 0.704 µM)	0.14 µg/mL (≈ 0.352 µM)			
C#C/C=C(/c1ccc2nc(N)n(S(=O)(=O)C(C)C)c2c1)c1ccccc1F	9200 ng/mL	0.079 µg/mL (≈ 0.206 µM)	0.092 µg/mL (≈ 0.24 µM)	0.1 µg/mL (≈ 0.261 µM)	0.05 µg/mL (≈ 0.13 µM)	0.07 µg/mL (≈ 0.183 µM)	66 µg/mL (≈ 172 µM)	0.045 µg/mL (≈ 0.117 µM)	0.05 µg/mL (≈ 0.13 µM)	0.035 µg/mL (≈ 0.0913 µM)			
C#C/C=C(\c1ccc(OC)cc1)c1ccc2nc(N)n(S(=O)(=O)C(C)C)c2c1		0.047 µg/mL (≈ 0.119 µM)	0.059 µg/mL (≈ 0.149 µM)	0.051 µg/mL (≈ 0.129 µM)	0.055 µg/mL (≈ 0.139 µM)	0.029 µg/mL (≈ 0.0733 µM)	5.2 µg/mL (≈ 13.1 µM)	0.04 µg/mL (≈ 0.101 µM)	0.041 µg/mL (≈ 0.104 µM)	0.03 µg/mL (≈ 0.0759 µM)			
C/C=C(\c1ccccc1)c1ccc2nc(N)n(S(=O)(=O)C(C)C)c2c1	5100 ng/mL												
C#C/C=C(\c1cccc(C(F)(F)F)c1)c1ccc2nc(N)n(S(=O)(=O)C(C)C)c2c1	4900 ng/mL		0.4 µg/mL (≈ 0.923 µM)				> 100 µg/mL						
C#C/C=C(\c1ccc(N(C)C)cc1)c1ccc2nc(N)n(S(=O)(=O)C(C)C)c2c1	210 ng/mL	0.14 µg/mL (≈ 0.343 µM)	0.117 µg/mL (≈ 0.286 µM)	0.13 µg/mL (≈ 0.318 µM)	0.06 µg/mL (≈ 0.147 µM)	0.08 µg/mL (≈ 0.196 µM)	5.3 µg/mL (≈ 13 µM)	0.059 µg/mL (≈ 0.144 µM)	0.06 µg/mL (≈ 0.147 µM)	0.048 µg/mL (≈ 0.117 µM)			
C#C/C=C(\c1ccc(F)c(F)c1)c1ccc2nc(N)n(S(=O)(=O)C(C)C)c2c1	2900 ng/mL	0.247 µg/mL (≈ 0.615 µM)	0.19 µg/mL (≈ 0.473 µM)	0.22 µg/mL (≈ 0.548 µM)	0.1 µg/mL (≈ 0.249 µM)	0.55 µg/mL (≈ 1.37 µM)	19 µg/mL (≈ 47.3 µM)	0.082 µg/mL (≈ 0.204 µM)	0.23 µg/mL (≈ 0.573 µM)	0.12 µg/mL (≈ 0.299 µM)			
C#C/C=C(\c1cc(F)cc(F)c1)c1ccc2nc(N)n(S(=O)(=O)C(C)C)c2c1	18000 ng/mL	0.19 µg/mL (≈ 0.473 µM)	0.17 µg/mL (≈ 0.423 µM)	0.23 µg/mL (≈ 0.573 µM)	0.14 µg/mL (≈ 0.349 µM)	0.26 µg/mL (≈ 0.648 µM)	32 µg/mL (≈ 79.7 µM)	0.12 µg/mL (≈ 0.299 µM)	0.18 µg/mL (≈ 0.448 µM)	0.12 µg/mL (≈ 0.299 µM)			
C#C/C=C(\c1ccc(OC(F)(F)F)cc1)c1ccc2nc(N)n(S(=O)(=O)C(C)C)c2c1	2000 ng/mL	0.22 µg/mL (≈ 0.489 µM)	0.55 µg/mL (≈ 1.22 µM)	0.5 µg/mL (≈ 1.11 µM)	0.7 µg/mL (≈ 1.56 µM)	0.22 µg/mL (≈ 0.489 µM)	18 µg/mL (≈ 40 µM)	0.27 µg/mL (≈ 0.601 µM)	0.35 µg/mL (≈ 0.779 µM)	0.26 µg/mL (≈ 0.578 µM)			
C#C/C=C(/c1ccc2nc(N)n(S(=O)(=O)C(C)C)c2c1)c1cc(F)ccc1F	9300 ng/mL	0.069 µg/mL (≈ 0.172 µM)	0.11 µg/mL (≈ 0.274 µM)	0.1 µg/mL (≈ 0.249 µM)	0.1 µg/mL (≈ 0.249 µM)	0.099 µg/mL (≈ 0.247 µM)	63 µg/mL (≈ 157 µM)	0.032 µg/mL (≈ 0.0797 µM)	0.079 µg/mL (≈ 0.197 µM)	0.096 µg/mL (≈ 0.239 µM)			
C#C/C=C(\c1cccc(F)c1)c1ccc2nc(N)n(S(=O)(=O)C(C)C)c2c1	12000 ng/mL	0.085 µg/mL (≈ 0.222 µM)	0.06 µg/mL (≈ 0.156 µM)	0.046 µg/mL (≈ 0.12 µM)	0.032 µg/mL (≈ 0.0835 µM)	0.057 µg/mL (≈ 0.149 µM)	5.3 µg/mL (≈ 13.8 µM)	0.037 µg/mL (≈ 0.0965 µM)	0.069 µg/mL (≈ 0.18 µM)	0.027 µg/mL (≈ 0.0704 µM)			
